Values joined by “and” are separate entries in the source; they are usually repeats but may differ in a detail not shown here. Equal values may be shown once.

We go through 12 molecules from ChEMBL document CHEMBL1133111, “Structure-based discovery of small molecule inhibitors targeted to protein tyrosine phosphatase 1B” (J Med Chem, 2000).

For experiment [1], the target named is T1, Tyrosine-protein phosphatase non-receptor type 1 (Homo sapiens) (UniProt P18031).
T1 sequence (whole entry): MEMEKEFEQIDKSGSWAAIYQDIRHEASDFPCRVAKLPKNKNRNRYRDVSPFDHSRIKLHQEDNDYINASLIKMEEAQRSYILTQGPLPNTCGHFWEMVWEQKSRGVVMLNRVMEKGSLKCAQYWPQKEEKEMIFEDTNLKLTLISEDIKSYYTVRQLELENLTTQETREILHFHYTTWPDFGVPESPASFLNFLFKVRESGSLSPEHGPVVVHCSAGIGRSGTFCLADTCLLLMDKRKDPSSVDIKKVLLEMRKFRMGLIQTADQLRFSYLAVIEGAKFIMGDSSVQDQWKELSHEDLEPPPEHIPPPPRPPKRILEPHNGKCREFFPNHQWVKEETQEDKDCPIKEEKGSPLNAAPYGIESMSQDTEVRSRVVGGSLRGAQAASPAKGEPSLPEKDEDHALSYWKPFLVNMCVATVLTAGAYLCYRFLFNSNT
The experiment is described as follows: Inhibitory activity against protein tyrosine phosphatases (PTP1B) (Kis=slope inhibitory constant). The gist of the method: (§1)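 Recombinant enzymes used: human PTP1B and LAR bearing both PTPase domains. Compounds were dissolved in DMSO, with 10% DMSO final in all reactions. Buffer was 50 mM 3,3-dimethylglutarate, pH 7.0, ionic strength 0.15 M set with NaCl, at 30 °C. Initial rates of pNPP hydrolysis were measured at eight substrate levels (0.2–5 Km) and three fixed inhibitor levels. Reactions were quenched with NaOH and read at A405 (ε 18 000 M⁻¹ cm⁻¹), correcting for non-enzymatic hydrolysis. Kis (slope) and Kii (intercept) were obtained from steady-state kinetics.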

Experiment [2] addresses Receptor-type tyrosine-protein phosphatase alpha (Homo sapiens) (UniProt P18433). The experiment is described as follows: Inhibitory activity against protein tyrosine phosphatases alpha (PTP alpha). The method, boiled down: (§2)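 Recombinant enzymes: human PTP1B; human PTPα intracellular fragment with both PTPase domains, cleaved from GST fusion; LAR with both PTPase domains; VHR purified to homogeneity. pNPP hydrolysis at 30 °C, pH 7.0, 50 mM 3,3-dimethylglutarate, ionic strength 0.15 M (NaCl), 10% DMSO final. Quenched with 1 N NaOH, A405 read. Ki from eight pNPP levels (0.2–5 Km) at three inhibitor concentrations.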

For experiment [3], the target named is Receptor-type tyrosine-protein phosphatase F (Rattus norvegicus) (UniProt Q64604). The experiment is described as follows: (§3) Inhibitory activity against rat recombinant leukocyte-common antigen-related molecule (LAR). The gist of the method: as §2
Experiment [4] addresses Dual specificity protein phosphatase 3 (Homo sapiens) (UniProt P51452). The experiment is described as follows: Inhibitory activity against human recombinant vaccinia H1 related phosphatase (Dual specificity protein phosphatase 3). The method, boiled down:
as §2

For experiment [5], the target named is T1, Tyrosine-protein phosphatase non-receptor type 1 (Homo sapiens). The experiment is described as follows: Inhibitory activity against protein tyrosine phosphatases (PTP1B) (Kii=intercept inhibitory constant). The method, boiled down: as §1
The target in experiment [6] is Receptor-type tyrosine-protein phosphatase F (Rattus norvegicus) (UniProt Q64604). Described as §3. The method, boiled down:
as §1
The source holds these as a separate data set.

The target of experiment [7] is T1, Tyrosine-protein phosphatase non-receptor type 1 (Homo sapiens). The experiment is described as follows: Inhibitory activity against protein tyrosine phosphatases (PTP1B); no inhibition at 1 mM.

Receptor-type tyrosine-protein phosphatase F (Rattus norvegicus), sequence (Q64604 whole entry): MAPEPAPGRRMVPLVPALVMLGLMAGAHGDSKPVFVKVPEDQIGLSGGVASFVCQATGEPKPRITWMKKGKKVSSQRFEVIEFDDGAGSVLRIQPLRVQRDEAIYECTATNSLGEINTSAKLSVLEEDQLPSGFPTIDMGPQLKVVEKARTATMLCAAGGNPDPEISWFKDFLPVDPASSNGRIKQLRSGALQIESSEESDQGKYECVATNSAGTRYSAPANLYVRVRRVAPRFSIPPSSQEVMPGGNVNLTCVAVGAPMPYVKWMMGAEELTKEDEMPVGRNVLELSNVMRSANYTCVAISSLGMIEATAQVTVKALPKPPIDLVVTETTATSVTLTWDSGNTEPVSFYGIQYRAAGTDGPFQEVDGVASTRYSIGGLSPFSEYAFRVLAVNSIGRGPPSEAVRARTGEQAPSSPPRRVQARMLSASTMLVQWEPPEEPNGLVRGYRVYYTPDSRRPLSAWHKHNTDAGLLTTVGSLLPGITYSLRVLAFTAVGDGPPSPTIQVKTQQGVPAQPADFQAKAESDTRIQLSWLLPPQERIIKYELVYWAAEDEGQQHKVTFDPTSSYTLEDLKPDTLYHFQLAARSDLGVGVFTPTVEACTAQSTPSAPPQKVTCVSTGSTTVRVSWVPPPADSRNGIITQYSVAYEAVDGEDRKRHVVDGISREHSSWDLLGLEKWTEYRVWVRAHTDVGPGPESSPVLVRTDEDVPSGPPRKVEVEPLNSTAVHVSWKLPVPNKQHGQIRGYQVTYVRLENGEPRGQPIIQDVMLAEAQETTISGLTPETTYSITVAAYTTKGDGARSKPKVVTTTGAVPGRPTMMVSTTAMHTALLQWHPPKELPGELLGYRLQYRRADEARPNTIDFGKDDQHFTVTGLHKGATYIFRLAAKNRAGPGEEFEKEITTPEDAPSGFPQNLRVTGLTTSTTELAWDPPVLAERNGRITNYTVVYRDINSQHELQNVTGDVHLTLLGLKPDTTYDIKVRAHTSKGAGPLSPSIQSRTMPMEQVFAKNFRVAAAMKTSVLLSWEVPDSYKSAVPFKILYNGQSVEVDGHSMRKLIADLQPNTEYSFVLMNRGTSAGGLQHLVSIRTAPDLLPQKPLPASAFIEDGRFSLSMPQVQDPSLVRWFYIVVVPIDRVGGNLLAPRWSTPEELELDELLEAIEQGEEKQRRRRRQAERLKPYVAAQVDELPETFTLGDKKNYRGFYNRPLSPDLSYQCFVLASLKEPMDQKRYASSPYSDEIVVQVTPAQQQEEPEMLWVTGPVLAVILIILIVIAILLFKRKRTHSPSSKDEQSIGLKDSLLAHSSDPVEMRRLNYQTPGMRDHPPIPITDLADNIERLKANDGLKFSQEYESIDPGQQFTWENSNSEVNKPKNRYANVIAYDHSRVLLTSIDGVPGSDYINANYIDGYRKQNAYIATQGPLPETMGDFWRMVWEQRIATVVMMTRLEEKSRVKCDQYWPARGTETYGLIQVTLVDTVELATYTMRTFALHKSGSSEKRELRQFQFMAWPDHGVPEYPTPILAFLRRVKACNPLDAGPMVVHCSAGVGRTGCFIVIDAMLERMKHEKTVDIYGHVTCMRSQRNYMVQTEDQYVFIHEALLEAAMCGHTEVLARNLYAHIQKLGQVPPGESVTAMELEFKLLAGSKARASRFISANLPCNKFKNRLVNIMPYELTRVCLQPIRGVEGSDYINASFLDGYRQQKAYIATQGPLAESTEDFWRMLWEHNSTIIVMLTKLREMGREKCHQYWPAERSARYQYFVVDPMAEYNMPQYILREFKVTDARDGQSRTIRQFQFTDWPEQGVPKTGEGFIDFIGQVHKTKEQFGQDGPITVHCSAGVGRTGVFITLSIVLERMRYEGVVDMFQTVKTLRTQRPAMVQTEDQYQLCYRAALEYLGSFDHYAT
Receptor-type tyrosine-protein phosphatase alpha (Homo sapiens), sequence (P18433 20-802 limits assumed): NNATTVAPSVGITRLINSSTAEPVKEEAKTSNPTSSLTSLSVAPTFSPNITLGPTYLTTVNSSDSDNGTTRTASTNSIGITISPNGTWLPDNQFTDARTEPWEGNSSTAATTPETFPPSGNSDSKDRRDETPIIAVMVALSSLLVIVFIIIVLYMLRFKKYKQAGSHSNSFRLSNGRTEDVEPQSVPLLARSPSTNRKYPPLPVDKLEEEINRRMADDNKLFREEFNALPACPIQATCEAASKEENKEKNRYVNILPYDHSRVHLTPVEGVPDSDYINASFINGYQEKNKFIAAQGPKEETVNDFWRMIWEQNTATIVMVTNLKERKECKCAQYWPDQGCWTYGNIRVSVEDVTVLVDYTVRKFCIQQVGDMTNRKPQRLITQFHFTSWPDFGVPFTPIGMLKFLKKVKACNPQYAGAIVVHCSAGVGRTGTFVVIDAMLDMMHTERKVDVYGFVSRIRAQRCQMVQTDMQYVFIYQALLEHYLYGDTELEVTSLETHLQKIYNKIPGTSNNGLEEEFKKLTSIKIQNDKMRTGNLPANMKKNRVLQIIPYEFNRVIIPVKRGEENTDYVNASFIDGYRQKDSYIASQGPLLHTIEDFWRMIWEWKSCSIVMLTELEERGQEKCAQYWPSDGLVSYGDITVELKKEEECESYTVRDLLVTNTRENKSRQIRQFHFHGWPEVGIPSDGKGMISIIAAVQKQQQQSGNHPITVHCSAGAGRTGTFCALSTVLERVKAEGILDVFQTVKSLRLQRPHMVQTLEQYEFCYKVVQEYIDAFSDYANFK
Dual specificity protein phosphatase 3 (Homo sapiens), sequence (P51452 whole entry, looked up): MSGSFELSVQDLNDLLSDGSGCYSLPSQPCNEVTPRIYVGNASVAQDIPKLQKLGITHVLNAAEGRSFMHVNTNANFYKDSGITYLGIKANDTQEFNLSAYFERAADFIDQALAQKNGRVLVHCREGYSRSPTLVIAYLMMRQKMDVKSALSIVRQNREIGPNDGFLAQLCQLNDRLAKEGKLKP

In experiment [1], `O=C(O)c1ccccc1O` showed a Kis of 19400 µM.
With `O=C(O)c1cc(NCn2c(S)nc3ccccc32)ccc1O`, the Kis is 61 µM in experiment [1], 180 µM in experiment [2], greater than 100 µM in experiment [3] and greater than 100 µM in experiment [4].
For the molecule `O=C(CSc1nnc(Nc2ccc(F)cc2)s1)c1ccc(Cl)cc1`, the Kii in experiment [5] stood at 131 µM; in experiment [6], 92 µM. In addition, the Kis in experiment [1] is 110 µM; in experiment [2] it was 57 µM; in experiment [3], 53 µM; in experiment [4] it was greater than 100 µM.
`O=C(/C=C/c1cccc([N+](=O)[O-])c1)c1c(O)nc2cc([N+](=O)[O-])ccc2c1-c1ccccc1`: the Kis is 54 µM in experiment [1], greater than 100 µM in experiment [2], greater than 100 µM in experiment [3] and greater than 100 µM in experiment [4].
Regarding `O=S(=O)(O)Oc1c2ccccc2c2ccc3c(OS(=O)(=O)O)c4ccccc4c4ccc1c2c34`, the Kis in experiment [1] is 39 µM; in experiment [2], greater than 100 µM; in experiment [3], greater than 100 µM; in experiment [4] it was greater than 100 µM.
`C[C@]12CC[C@@H]3c4ccc(OS(=O)(=O)O)cc4CC[C@H]3[C@@H]1CCC2=O`: the Kis in experiment [1] worked out at 2100 µM.
In the case of `O=C1c2ccccc2-c2cc([N+](=O)[O-])cc3cccc1c23`, the Kis in experiment [1] is 21 µM; in experiment [2] it was greater than 100 µM; in experiment [3], 68 µM and 57 µM; in experiment [4], greater than 100 µM.
Turning to `O=S(=O)(O)c1ccc2c3c(ccc2c1)CCCC3`, the Kis in experiment [1] was 240 µM; in experiment [2], 410 µM; in experiment [3] it was greater than 1000 µM; in experiment [4], greater than 1000 µM.
In turn, `O=[N+]([O-])c1ccc(OS(=O)(=O)O)cc1` gave a Kis in experiment [1] of 10000 µM.
Regarding `O=C(O)c1ccc(Oc2ccc(C(=O)c3ccc4c(c3)C(=O)OC4=O)cc2)cc1`, the Kis is 510 µM in experiment [1], greater than 1000 µM in experiment [2], greater than 1000 µM in experiment [3] and greater than 1000 µM in experiment [4].
In the case of `Cc1ccc2c(c1)nc(S)n2CNc1ccc(C(=O)O)c(O)c1`, in experiment [1], the Kis worked out at 750 µM.
With `C[C@]12CC[C@@H]3c4ccc(OS(=O)(=O)O)cc4CC[C@H]3[C@@H]1CC[C@@H]2O`, the NI entry in experiment [7] is “no inhibition at 1 mM”.
